Consider nine compounds from ChEMBL document CHEMBL3352265, “Potentially bioactive organotin(IV) compounds: synthesis, characterization, in vitro bioactivities and interaction with SS-DNA” (Eur J Med Chem, 2014).

Assay [1] concerns Aspergillus niger. The experiment in a line: Antifungal activity against Aspergillus niger FCBP 0198 at 40 mg/mL after 7 days by disc diffusion method. It counts as functional. In a few lines: (§1)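 Disc diffusion on SDA. Fungi cultured at 28 °C for 24 h. 4 mm discs received compound at 40 mg/mL stock in DMSO. DMSO served as negative control, terbinafine as positive control. Plates incubated at 28 °C for 7 days. Growth diameter (mm) measured and inhibition calculated against the negative control. MIC taken as the lowest concentration with no growth.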
On the technique in general: In agar diffusion tests the substance spreads into inoculated agar from a disc or well.

Assay [2] concerns Aspergillus fumigatus. The experiment in a line: Antifungal activity against Aspergillus fumigatus FCBP 66 at 40 mg/mL after 7 days by disc diffusion method. It counts as functional. Summed up: as §1
In assay [3] the test system is Aspergillus flavus. The experiment in a line: Antifungal activity against Aspergillus flavus FCBP 0064 at 40 mg/mL after 7 days by disc diffusion method. It counts as functional. In a few lines:
as §1

For assay [4], the system named is Mucor. In words: Antifungal activity against Mucor FCBP 0400 at 40 mg/mL after 7 days by disc diffusion method. It counts as functional. In a few lines: as §1
Assay [5] relates to Escherichia coli. In words: Antibacterial activity against Escherichia coli ATCC 15224 at 40 mg/mL after 24 hrs by disc diffusion method. Type of assay: functional. The note with it: for zone of inhibition at 40000 µg/mL: ATCC 15224, 24 h, read-out: DIZ. Summed up:
(§2)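 Disc diffusion. Strains grown in nutrient broth at 37 °C for 24 h. 1% culture (about 10^6 CFU/mL) mixed into nutrient agar at 45 °C and poured. 4 mm paper discs received compound at 40 mg/mL stock in DMSO; final concentrations tested were […]. DMSO served as negative control, roxithromycin and cefixime as positive controls. Triplicate plates incubated at 37 °C for 24 h. Complete-inhibition zone diameter (mm) recorded as the mean of 3.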

For assay [6], the system named is Staphylococcus aureus. The experiment in a line: Antibacterial activity against Staphylococcus aureus ATCC 6538 at 40 mg/mL after 24 hrs by disc diffusion method. Type of assay: functional. The note with it: for zone of inhibition at 40000 µg/mL: ATCC 6538, 24 h, read-out: DIZ. In a few lines: as §2
Assay [7] deals with Klebsiella aerogenes. The experiment in a line: Antibacterial activity against Enterobacter aerogenes ATCC 13048 at 40 mg/mL after 24 hrs by disc diffusion method. The note with it: for zone of inhibition at 40000 µg/mL: ATCC 13048, 24 h, read-out: DIZ. It counts as functional. Summed up:
as §2

Assay [8] deals with Salmonella typhimurium. The experiment in a line: Antibacterial activity against Salmonella typhimurium ATCC 14028 at 40 mg/mL after 24 hrs by disc diffusion method. It counts as functional. The following applies: for inhibition zone (IZ): Salmonella enterica subsp. enterica serovar Typhimurium; for zone of inhibition at 40000 µg/mL: Salmonella enterica, ATCC 14028, 24 h, read-out: DIZ. In a few lines: as §2

Assay [9] deals with Bordetella bronchiseptica. In words: Antibacterial activity against Bordetella bronchiseptica ATCC 4617 at 40 mg/mL after 24 hrs by disc diffusion method. Type of assay: functional. The following applies: for zone of inhibition at 40000 µg/mL: ATCC 4617, 24 h, read-out: DIZ. In a few lines:
as §2

In assay [10] the test system is Bacillus spizizenii. In words: Antibacterial activity against Bacillus subtilis ATCC 6633 at 40 mg/mL after 24 hrs by disc diffusion method. Type of assay: functional. The note with it: for zone of inhibition at 40000 µg/mL: ATCC 6633, 24 h, read-out: DIZ. In a few lines: as §2
Assay [11] concerns Escherichia coli. In words: Antibacterial activity against Escherichia coli ATCC 15224 after 18 hrs by microdilution method. Type of assay: functional. Summed up: (§3)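 Broth microdilution. Twofold dilutions in culture broth at […]. Each well inoculated with bacterial suspension (10^8 CFU/mL, about 10^5 CFU/well). Sterility control and growth control (broth plus DMSO) included. Incubated at 36 °C for 18 h, in triplicate. MIC taken as the lowest concentration inhibiting growth, given in micrograms per mL.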
For orientation: Broth dilution looks for growth in wells or tubes with falling amounts of substance.

In assay [12] the test system is Staphylococcus aureus. The experiment in a line: Antibacterial activity against Staphylococcus aureus ATCC 6538 after 18 hrs by microdilution method. It counts as functional. Summed up:
as §3

Assay [13] relates to Klebsiella aerogenes. The experiment in a line: Antibacterial activity against Enterobacter aerogenes ATCC 13048 after 18 hrs by microdilution method. It counts as functional, organism-based. Summed up:
as §3

Assay [14] concerns Bordetella bronchiseptica. In words: Antibacterial activity against Bordetella bronchiseptica ATCC 4617 after 18 hrs by microdilution method. It counts as functional. In a few lines: as §3
In assay [15] the test system is Bacillus spizizenii. In words: Antibacterial activity against Bacillus subtilis ATCC 6633 after 18 hrs by microdilution method. Type of assay: functional. In a few lines:
as §3

In assay [16] the test system is Aspergillus niger. The experiment in a line: Antifungal activity against Aspergillus niger FCBP 0198 after 7 days by disc diffusion method. Type of assay: functional, organism-based. In a few lines: as §1
In assay [17] the test system is Artemia salina. In words: Cytotoxicity in brine shrimp assessed as mortality after 24 hrs. Type of assay: functional.
Assay [18] has as its system Agrobacterium tumefaciens. The experiment in a line: Antitumor activity against Agrobacterium tumefaciens -induced tumor at 1000 ug/ml after 21 days by potato disc bioassay technique. Type of assay: functional. Summed up:
(§4)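 Potato disc assay with 48 h culture of A. tumefaciens At-10. Inoculum contained compound at […]. Red-skinned potatoes sterilized in 0.1% HgCl2; 8 mm × 4 mm discs placed ten per 1.5% agar plate, […] each. Incubated at 28 °C in the dark for 21 days, in triplicate. Discs stained with Lugol's and tumors counted. Percent inhibition calculated against the negative control.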

Assay [19] deals with Agrobacterium tumefaciens. In words: Antitumor activity against Agrobacterium tumefaciens -induced tumor at 100 ug/ml after 21 days by potato disc bioassay technique. Type of assay: functional. Summed up:
as §4

The subject of assay [20] is Agrobacterium tumefaciens. The experiment in a line: Antitumor activity against Agrobacterium tumefaciens -induced tumor at 10 ug/ml after 21 days by potato disc bioassay technique. Type of assay: functional. In a few lines:
as §4

In assay [21] the test system is Escherichia coli. In words: Induction of Escherichia coli pBR322 DNA damage assessed as open circular form at 1000 ug/ml after 60 mins by gel electrophoresis.
Assay [22] concerns Escherichia coli. In words: Induction of Escherichia coli pBR322 DNA damage assessed as open circular form at 100 ug/ml after 60 mins by gel electrophoresis.
Assay [23] has as its system Escherichia coli. The experiment in a line: Induction of Escherichia coli pBR322 DNA damage assessed as open circular form at 10 ug/ml after 60 mins by gel electrophoresis.
Assay [24] deals with Escherichia coli. The experiment in a line: Induction of Escherichia coli pBR322 DNA damage assessed as open circular form at 1 ug/ml after 60 mins by gel electrophoresis.
Assay [25] has as its system Salmonella typhimurium. The experiment in a line: Antibacterial activity against Salmonella typhimurium ATCC 14028 after 18 hrs by microdilution method. It counts as functional. The following applies: Salmonella enterica subsp. enterica serovar Typhimurium. In a few lines:
as §3

Assay [26] concerns Aspergillus fumigatus. The experiment in a line: Antifungal activity against Aspergillus fumigatus FCBP 66 after 7 days by disc diffusion method. Type of assay: functional, organism-based. Summed up: as §1

≈ marks a conversion by molar mass, not a printed value. Calls of active or inactive are those of the source.

`CN(C/C=C/C#CC(C)(C)C)Cc1cccc2ccccc12` [TERBINAFINE]: the zone of inhibition at 40000 µg/mL in assay [1] (FCBP 0198, 168 h, read-out: DIZ) is 35 mm; in [2] (FCBP 66, 168 h, read-out: DIZ) it was 35 mm; in assay [3] (FCBP 0064, 168 h, read-out: DIZ), 35 mm; in [4] (FCBP 0400, 168 h, read-out: DIZ), 32 mm.
“Dibenzylstannanediyl bis[4-(2-methoxyphenylamino)-4-oxobutanoate]”: the inhibition zone (IZ) was 16 mm in assay [5]; 20 mm in assay [6]; 14 mm in assay [7]; 0 mm in assay [8]; 19 mm in [9]; 11 mm in assay [10]. Besides, the inhibition zone (IZ) is 11 mm in assay [1], 0 mm in assay [2], 0 mm in [3] and 0 mm in assay [4]. The MIC (commonly the smallest concentration in the dilution series that meets the test's criterion for growth inhibition) was 50 µg/mL in assay [11]; 100 µg/mL in assay [12]; 150 µg/mL in assay [13]; 50 µg/mL in assay [14]; 200 µg/mL in [15]; 200 µg/mL in [16]. Besides, the LD50 in assay [17] was 1.1 µg/mL. Besides, the Activity in assay [18] was 87.1%; in assay [19] it was 52%; in assay [20] it was 19.3%. For the same compound, the result in assay [21], in assay [22], in assay [23] and in [24] was Active.
Regarding `CC[C@H]1OC(=O)[C@H](C)[C@@H](O[C@H]2C[C@@](C)(OC)[C@@H](O)[C@H](C)O2)[C@H](C)[C@@H](O[C@@H]2O[C@H](C)C[C@H](N(C)C)[C@H]2O)[C@](C)(O)C[C@@H](C)/C(=N\OCOCCOC)[C@H](C)[C@@H](O)[C@]1(C)O` [ROXITHROMYCIN], the zone of inhibition at 40000 µg/mL was determined as 14 mm in [5]; 14 mm in [6]; 12 mm in assay [7]; 16 mm in assay [8]; 19 mm in assay [9]; 10 mm in [10].
On to “Dioctylstannanediyl bis(4-(2-methoxyphenylamino)-4-oxobutanoate)”, for which the inhibition zone (IZ) in [5] was 10 mm; in assay [6], 0 mm; in [7], 0 mm; in [8], 12 mm; in assay [9], 11 mm; in assay [10], 9 mm. In addition, the inhibition zone (IZ) in [1], in [2], in assay [3] and in assay [4] was 0 mm each time. Moreover, the results for the MIC in assay [11], in [25] and in assay [15] were 200 µg/mL, 150 µg/mL and 200 µg/mL, respectively. Moreover, the LD50 in assay [17] was 0.499 µg/mL. The Activity in assay [18] is 65.5%; in [19], 44.9%; in assay [20], 31.2%.
As to “Dimethylstannanediyl bis(4-(2-methoxyphenylamino)-4-oxobutanoate)”, the inhibition zone (IZ) in [5] is 16 mm; in [6] it was 17 mm; in [7], 21 mm; in [8], 16 mm; in assay [9], 19 mm; in assay [10] it was 18 mm. For the same compound, the inhibition zone (IZ) worked out at 15 mm in assay [1], 0 mm in assay [2], 0 mm in assay [3] and 0 mm in [4]. The MIC in assay [11] worked out at 50 µg/mL; in [12], 100 µg/mL; in assay [13], 100 µg/mL; in assay [25], 150 µg/mL; in assay [14], 50 µg/mL; in [15], 100 µg/mL. This compound came in with an MIC in [16] of 200 µg/mL. Further, in [17], the LD50 is 2.89 µg/mL. The Activity was 91.4% in assay [18], 62.9% in assay [19] and 43.2% in assay [20]. Further, the result in [21], in assay [22], in assay [23] and in assay [24] was Active.
In the case of “Dibutylstannanediyl bis(4-(2-methoxyphenylamino)-4-oxobutanoate)”, the inhibition zone (IZ) in assay [5] worked out at 17 mm; in assay [6], 14 mm; in assay [7] it was 27 mm; in [8], 17 mm; in assay [9], 20 mm; in assay [10], 22 mm. Also, the inhibition zone (IZ) in assay [1] worked out at 14 mm; in [2], 12 mm; in [3] it was 0 mm; in [4], 0 mm. For the same compound, the minimal inhibitory concentration (MIC) in assay [11] was determined as 50 µg/mL; in assay [12], 100 µg/mL; in assay [13] it was 25 µg/mL; in assay [25], 50 µg/mL; in assay [14], 50 µg/mL; in assay [15], 50 µg/mL. For the same compound, the MIC in [16] worked out at 150 µg/mL; in assay [26] it was 200 µg/mL. Further, in assay [17], the LD50 was found to be 0.611 µg/mL. For the same compound, the Activity was found to be 88.3% in assay [18], 65.5% in assay [19] and 50.2% in [20]. Also, the outcome in assay [21], in assay [22], in assay [23] and in [24] was inactive.
Consider `CC[C@]1(O)C[C@H]2CN(CCc3c([nH]c4ccccc34)[C@@](C(=O)OC)(c3cc4c(cc3OC)N(C=O)[C@H]3[C@@](O)(C(=O)OC)[C@H](OC(C)=O)[C@]5(CC)C=CCN6CC[C@]43[C@@H]65)C2)C1` [VINCRISTINE], for which the Activity in assay [18], in [19] and in assay [20] was 100% in each case.
Take `C=CC1=C(C(=O)O)N2C(=O)[C@@H](NC(=O)/C(=N\OCC(=O)O)c3csc(N)n3)[C@H]2SC1` [CEFIXIME]: the zone of inhibition at 40000 µg/mL came to 24 mm in assay [5]; 26 mm in assay [6]; 10 mm in assay [7]; 26 mm in [8]; 13 mm in assay [9]; 25 mm in assay [10].
As to `COc1cccc2c1C(=O)c1c(O)c3c(c(O)c1C2=O)C[C@@](O)(C(=O)CO)C[C@@H]3O[C@H]1C[C@H](N)[C@H](O)[C@H](C)O1` [DOXORUBICIN], in [17] (read-out: LD50 (the source's name)), the LC50 amounted to 0.434 µg/mL (≈ 0.798 µM).
